Measurements as given in ChEMBL document CHEMBL4038327, “Inhibitory Kappa B Kinase α (IKKα) Inhibitors That Recapitulate Their Selectivity in Cells against Isoform-Related Biomarkers” (J Med Chem, 2017).
pIC50, pKi: −log10 of the molar value.

Tests used:
[1] = target: T1, Inhibitor of nuclear factor kappa-B kinase subunit beta (Homo sapiens, UniProt O14920); experiment: Inhibition of recombinant full length human IKKbeta expressed in baculovirus infected sf9 insect cells using biotinylated IkBalpha as substrate after 60 mins by DELFIA
T1 sequence (O14920 whole entry): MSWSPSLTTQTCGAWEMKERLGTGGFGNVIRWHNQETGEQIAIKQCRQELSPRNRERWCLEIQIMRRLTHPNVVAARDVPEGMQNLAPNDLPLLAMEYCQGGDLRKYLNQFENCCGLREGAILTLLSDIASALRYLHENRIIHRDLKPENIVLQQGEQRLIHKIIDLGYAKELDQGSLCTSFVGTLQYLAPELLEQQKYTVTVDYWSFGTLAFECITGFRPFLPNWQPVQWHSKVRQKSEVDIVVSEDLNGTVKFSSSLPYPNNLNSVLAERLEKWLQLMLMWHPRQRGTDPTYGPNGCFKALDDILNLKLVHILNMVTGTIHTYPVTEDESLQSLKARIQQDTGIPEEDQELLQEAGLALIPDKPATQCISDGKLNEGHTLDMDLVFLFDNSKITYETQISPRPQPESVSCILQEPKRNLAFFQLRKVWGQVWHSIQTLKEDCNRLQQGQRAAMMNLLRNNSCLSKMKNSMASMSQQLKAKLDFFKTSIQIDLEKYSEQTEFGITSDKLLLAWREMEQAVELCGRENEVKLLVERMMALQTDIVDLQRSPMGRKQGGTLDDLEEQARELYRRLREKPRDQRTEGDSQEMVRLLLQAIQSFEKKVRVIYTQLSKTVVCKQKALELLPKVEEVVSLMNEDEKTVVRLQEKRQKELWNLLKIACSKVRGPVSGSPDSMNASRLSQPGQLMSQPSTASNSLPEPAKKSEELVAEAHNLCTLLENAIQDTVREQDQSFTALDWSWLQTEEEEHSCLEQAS
Method in brief: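 Recombinant IKKβ (37 nM) was incubated with biotinylated IκB-α (Ser32) peptide (0.375 μM) and 40 μM ATP in Tris-HCl pH 7.5 with MgCl2, EDTA, DTT and BSA for 60 min at 30 °C. The reaction was quenched with EDTA and captured on streptavidin. Detection used anti-phospho-IκBα (Ser32/36) mAb plus Eu-anti-mouse IgG, read by time-resolved fluorescence (340/615 nm). Apparent Ki was obtained via Cheng–Prusoff, n=3.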

[2] = target: T2, Inhibitor of nuclear factor kappa-B kinase subunit alpha (Homo sapiens) (UniProt O15111); experiment: (§1) Inhibition of IKKalpha in human U2OS cells assessed as decrease in FCS induced p100 phosphorylation at ser866/870 residues preincubated for 1 hr followed by FCS stimulation for 4 hrs by Western blot analysis; format: cell-based
T2 sequence (whole entry): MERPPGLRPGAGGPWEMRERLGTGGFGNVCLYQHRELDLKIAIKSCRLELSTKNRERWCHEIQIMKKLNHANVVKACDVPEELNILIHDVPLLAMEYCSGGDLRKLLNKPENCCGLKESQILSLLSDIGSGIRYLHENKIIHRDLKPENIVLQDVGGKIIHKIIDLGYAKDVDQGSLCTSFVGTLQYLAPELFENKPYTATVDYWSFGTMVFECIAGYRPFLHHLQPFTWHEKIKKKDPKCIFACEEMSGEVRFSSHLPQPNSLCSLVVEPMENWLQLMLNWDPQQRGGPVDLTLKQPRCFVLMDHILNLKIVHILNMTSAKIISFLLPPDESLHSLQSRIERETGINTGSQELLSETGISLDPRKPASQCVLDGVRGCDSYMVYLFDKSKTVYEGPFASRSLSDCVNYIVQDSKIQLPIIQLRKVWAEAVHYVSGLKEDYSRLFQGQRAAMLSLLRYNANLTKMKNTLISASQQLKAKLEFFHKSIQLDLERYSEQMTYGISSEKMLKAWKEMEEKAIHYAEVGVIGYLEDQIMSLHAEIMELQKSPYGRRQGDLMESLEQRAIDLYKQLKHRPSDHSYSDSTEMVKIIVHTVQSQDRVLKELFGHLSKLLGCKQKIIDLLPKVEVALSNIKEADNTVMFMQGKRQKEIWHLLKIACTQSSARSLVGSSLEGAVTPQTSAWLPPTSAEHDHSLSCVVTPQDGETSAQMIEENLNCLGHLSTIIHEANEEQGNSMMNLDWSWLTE
Method in brief: (§2)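 U2OS cells were grown in McCoy's 5A medium at 37 °C under 5% CO2 and made quiescent by 24 h serum deprivation. They were then pretreated with compound before agonist stimulation in serum-free medium. Phospho-p100, IκBα levels and phospho-p65 (Ser536) were assessed by Western blot.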

[3] = target: T3, Inhibitor of nuclear factor kappa-B kinase subunit alpha (Homo sapiens, UniProt O15111); experiment: as §1; format: cell-based; method in brief: as §2
T3 sequence (O15111 whole entry): T2 sequence (whole entry)

[4] = target: T4, Aurora kinase A (Homo sapiens) (UniProt O14965); experiment: Inhibition of N-terminal His6 tagged recombinant human full length Aurora A expressed in Sf21 cells at 10 uM relative to control
T4 sequence (whole entry): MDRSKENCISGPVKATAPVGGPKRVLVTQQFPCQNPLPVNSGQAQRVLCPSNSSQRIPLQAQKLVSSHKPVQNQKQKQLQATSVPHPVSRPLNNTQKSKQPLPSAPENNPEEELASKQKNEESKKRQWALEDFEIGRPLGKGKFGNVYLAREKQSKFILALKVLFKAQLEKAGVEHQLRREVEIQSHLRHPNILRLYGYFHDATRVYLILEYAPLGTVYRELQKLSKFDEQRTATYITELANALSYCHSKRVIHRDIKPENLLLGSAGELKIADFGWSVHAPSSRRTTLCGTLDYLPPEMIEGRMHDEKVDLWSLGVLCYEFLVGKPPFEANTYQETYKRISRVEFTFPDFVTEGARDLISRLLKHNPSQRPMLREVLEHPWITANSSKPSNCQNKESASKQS
Method in brief: (§3)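 Outsourced commercial kinase panel run at a single concentration, with duplicate assay points.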

[5] = target: Dual specificity mitogen-activated protein kinase kinase 1 (Homo sapiens) (UniProt Q02750); experiment: Inhibition of N-terminal GST tagged/C-terminal His6-tagged recombinant full length human Mek1 expressed in Escherichia coli cells at 10 uM relative to control; method in brief: as §3
[6] = target: Glycogen synthase kinase-3 beta (Homo sapiens) (UniProt P49841); experiment: Inhibition of human N-terminal GST-tagged GSK3beta at 10 uM relative to control; method in brief: as §3
[7] = target: Casein kinase I isoform delta (Homo sapiens) (UniProt P48730); experiment: Inhibition of recombinant human N-terminal GST-tagged CK1delta (1 to 294 residues) expressed in Escherichia coli at 10 uM relative to control; method in brief: as §3
[8] = target: T1, Inhibitor of nuclear factor kappa-B kinase subunit beta; experiment: Inhibition of IKKbeta in human U2OS cells assessed as decrease in TNFalpha induced p65 phosphorylation at ser536 residues at 100 uM preincubated for 1 hr followed by TNFalpha stimulation for 30 mins by Western blot analysis; format: cell-based; conditions: 0.5 h; method in brief: as §2

Sequence of Dual specificity mitogen-activated protein kinase kinase 1 (Homo sapiens) (Q02750 whole entry): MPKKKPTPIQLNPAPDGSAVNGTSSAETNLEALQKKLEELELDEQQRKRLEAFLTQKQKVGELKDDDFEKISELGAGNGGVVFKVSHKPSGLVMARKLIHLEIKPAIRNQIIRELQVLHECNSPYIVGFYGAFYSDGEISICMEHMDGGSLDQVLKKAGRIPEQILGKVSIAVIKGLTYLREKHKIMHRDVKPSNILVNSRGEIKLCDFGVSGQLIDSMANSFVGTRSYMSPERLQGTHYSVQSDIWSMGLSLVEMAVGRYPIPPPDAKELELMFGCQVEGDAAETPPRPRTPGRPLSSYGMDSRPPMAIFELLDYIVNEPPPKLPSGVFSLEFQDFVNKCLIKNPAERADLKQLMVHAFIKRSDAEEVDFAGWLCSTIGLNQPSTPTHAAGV
Sequence of Casein kinase I isoform delta (Homo sapiens) (P48730 whole entry, looked up, the tested form may be a part, canonical isoform): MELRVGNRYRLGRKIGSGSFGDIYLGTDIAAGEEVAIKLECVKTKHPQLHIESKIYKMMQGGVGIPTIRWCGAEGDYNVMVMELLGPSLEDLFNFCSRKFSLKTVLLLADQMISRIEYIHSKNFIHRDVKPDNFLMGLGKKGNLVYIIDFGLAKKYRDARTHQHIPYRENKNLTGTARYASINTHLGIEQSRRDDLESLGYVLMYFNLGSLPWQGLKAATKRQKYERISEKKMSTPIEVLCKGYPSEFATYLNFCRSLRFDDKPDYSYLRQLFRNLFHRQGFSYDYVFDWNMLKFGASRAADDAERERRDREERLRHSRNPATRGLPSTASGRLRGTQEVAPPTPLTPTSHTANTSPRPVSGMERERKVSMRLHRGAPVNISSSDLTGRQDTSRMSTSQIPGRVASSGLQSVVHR
Sequence of Glycogen synthase kinase-3 beta (Homo sapiens) (P49841 whole entry, looked up, the tested form may be a part, canonical isoform): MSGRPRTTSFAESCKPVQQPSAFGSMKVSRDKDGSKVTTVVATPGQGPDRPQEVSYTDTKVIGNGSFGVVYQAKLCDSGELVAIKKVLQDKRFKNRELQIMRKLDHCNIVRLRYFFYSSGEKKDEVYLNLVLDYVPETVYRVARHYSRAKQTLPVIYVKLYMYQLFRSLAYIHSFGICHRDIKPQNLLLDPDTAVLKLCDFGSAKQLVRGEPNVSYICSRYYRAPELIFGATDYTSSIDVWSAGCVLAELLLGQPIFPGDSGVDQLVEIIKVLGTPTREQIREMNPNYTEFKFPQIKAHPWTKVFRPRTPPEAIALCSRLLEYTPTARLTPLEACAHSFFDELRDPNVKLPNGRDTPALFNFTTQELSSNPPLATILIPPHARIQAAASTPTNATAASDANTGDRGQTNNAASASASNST

In the case of `N#Cc1c[nH]c2nc(N)nc(-c3ccc(S(N)(=O)=O)cc3)c12`, the pKi [1] was 6.00, the inhibition [2] was “Dose-dependent effect” and the pIC50 [3] was 5.06 to 5.24. For the same molecule, the inhibition [4] was over 80%, the inhibition [5] was over 80% and the inhibition [6] was over 80%. For the same molecule, the inhibition [7] was over 80% and the “inhibition (INH)” value [8] was “Active”.
